Assay results: ChEMBL document CHEMBL1134354, “Anti-AIDS agents. 42. Synthesis and anti-HIV activity of disubstituted (3'R,4'R)-3',4'-di-O-(S)-camphanoyl-(+)-cis-khellactone analogues” (J Med Chem, 2001)
The source made the active and inactive calls. The rule behind the calls is not given here.

Columns and labels:
[1] = system: H9; assay: Inhibitory activity against HIV-1 replication in H9 lymphocytes; type: functional, cell-based; settings: Homo sapiens
Procedure, shortened: (§1)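 They were infected with HIV-1 at a moi of 0.1–0.01 for 4 h, washed three times, and then cultured for 4 days with graded drug concentrations; AZT was run as a control. Day-4 cell-free supernatant p24 was measured by ELISA. Toxicity was measured by Coulter counts of mock-infected cells.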

[2] = system: H9; assay: Toxicity was determined in H9 lymphocytes; type: functional, cell-based; settings: Homo sapiens; procedure, shortened: as §1
[3] = Therapeutic index is the ratio of IC50 to EC50 in H9 lymphocytes; type: cell-based; settings: human, read-out: TI; procedure, shortened: as §1
[4] = system: H9; assay: Inhibitory activity against HIV-1 replication in H9 lymphocytes; NS= no suppression; type: functional, cell-based; settings: Homo sapiens; procedure, shortened: as §1

SMILES	EC50 [1] [nM]	IC50 [2] [nM]	selectivity ratio [3]	NS [4]
Cc1cc(=O)oc2c3c(cc(OCc4ccccc4)c12)OC(C)(C)[C@H](OC(=O)C12CCC(C)(C(=O)O1)C2(C)C)[C@@H]3OC(=O)C12CCC(C)(C(=O)O1)C2(C)C (stereo partly drawn)	1540	135000	87.7	–
Cc1cc2c(C)cc3c(c2oc1=O)[C@@H](OC(=O)C12CCC(C)(C(=O)O1)C2(C)C)[C@@H](OC(=O)C12CCC(C)(C(=O)O1)C2(C)C)C(C)(C)O3 (stereo partly drawn)	9.1	> 154000	> 16900	–
Cc1c(-c2ccccc2)c(=O)oc2c3c(ccc12)OC(C)(C)[C@H](OC(=O)C12CCC(C)(C(=O)O1)C2(C)C)[C@@H]3OC(=O)C12CCC(C)(C(=O)O1)C2(C)C (stereo partly drawn)	43700	> 140000	> 3.2	–
COc1cc2c(c3oc(=O)cc(C)c13)[C@@H](OC(=O)C13CCC(C)(C(=O)O1)C3(C)C)[C@@H](OC(=O)C13CCC(C)(C(=O)O1)C3(C)C)C(C)(C)O2 (stereo partly drawn)	0.00721	> 150000	> 2.08e+07	–
Cc1cc2c(c3oc(=O)cc(C(C)C)c13)[C@@H](OC(=O)C13CCC(C)(C(=O)O1)C3(C)C)[C@@H](OC(=O)C13CCC(C)(C(=O)O1)C3(C)C)C(C)(C)O2 (stereo partly drawn)	–	> 147000	–	inactive

More lines, in order of falling EC50 [1], values ahead:

EC50 [1] [nM]	SMILES	IC50 [2] [nM]	selectivity ratio [3]	NS [4]
4.19	Cc1cc2c(c3oc(=O)cc(C)c13)[C@@H](OC(=O)C13CCC(C)(C(=O)O1)C3(C)C)[C@@H](OC(=O)C13CCC(C)(C(=O)O1)C3(C)C)C(C)(C)O2 (stereo partly drawn)	> 154000	> 36800	–
2.12	CC1(C)Oc2ccc3c4c(c(=O)oc3c2[C@@H](OC(=O)C23CCC(C)(C(=O)O2)C3(C)C)[C@H]1OC(=O)C12CCC(C)(C(=O)O1)C2(C)C)CCCC4 (stereo partly drawn)	> 148000	> 69800	–
2.01	Cc1c(Cl)c(=O)oc2c3c(ccc12)OC(C)(C)[C@H](OC(=O)C12CCC(C)(C(=O)O1)C2(C)C)[C@@H]3OC(=O)C12CCC(C)(C(=O)O1)C2(C)C (stereo partly drawn)	104000	51700	–
1.92	Cc1c(C)c2ccc3c(c2oc1=O)[C@@H](OC(=O)C12CCC(C)(C(=O)O1)C2(C)C)[C@@H](OC(=O)C12CCC(C)(C(=O)O1)C2(C)C)C(C)(C)O3 (stereo partly drawn)	> 154000	> 80200	–
0.256	CC1(C)Oc2ccc3ccc(=O)oc3c2[C@@H](OC(=O)C23CCC(C)(C(=O)O2)C3(C)C)[C@H]1OC(=O)C12CCC(C)(C(=O)O1)C2(C)C (stereo partly drawn)	–	137000	–
